{
  "source": "paper PMC8404201",
  "about": "(Journal of Medicinal Chemistry, 2021)",
  "key": {"[1]": {"test": "Pilot mouse pharmacokinetic study", "type": "in vivo, BALB/c mice", "conditions": "mice; for gross toxicity after single IV dose: single low-dose 10 mg/kg IV"}, "[2]": {"test": "Tolerability of repeated daily IP injection in mice", "type": "in vivo", "conditions": "10 sequential daily IP injections, 10 mg/kg (34 in 100% DMSO)", "method_in_brief": "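Mice got 10 sequential daily IP injections of test compound dissolved in 100% DMSO. They were monitored for clinical adverse signs.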"}},
  "note": "Entries after “also recorded” stand apart in the source; their conditions may differ.",
  "data": [
    {"compound": "CN(C)c1ccc2cc(-c3cn(C)c4ccccc34)c(N)nc2c1", "note": "[Compound 34, 3-[3-(N-Methylindolyl)-N^7,N^7-dimethyl]-2,7-quinolinediamine]", "values": [
      {"measurement": "apparent oral bioavailability (F)", "setting": "[1]; PO vs IV, 10 mg/kg", "value": "< 20", "unit": "%"},
      {"measurement": "gross toxicity after single IV dose", "setting": "[1]", "value": "no gross toxicity"},
      {"measurement": "tolerability / adverse events after repeated daily IP injection", "setting": "[2]", "value": "toxic"}
    ]},
    {"compound": "CN(C)c1ccc2cc(-c3cc(Cl)cc(Cl)c3)c(N)nc2c1", "note": "[Compound 27, 3-[3,5-Dichlorophenyl]-N^7,N^7-dimethylquinoline-2,7-diamine]", "values": [
      {"measurement": "gross toxicity after single IV dose", "setting": "[1]", "value": "no gross toxicity"},
      {"measurement": "tolerability / adverse events after repeated daily IP injection", "setting": "[2]", "value": "not observed; also recorded: tolerable"}
    ]}
  ]
}
